Data on 48 sequences can be found in the EternaBench riboswitch data.

This data set has as its system MS2 coat protein. The data set is described as follows: apparent Kd, MS2 coat protein; higher = weaker binding; RNA-MaP array; FMN 200 µM where present. The method in brief: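 The apparent Kd comes from binding curves fitted cluster by cluster, filtered, and summarised as a median. Those curves followed SNAP-549-labelled MS2 coat protein from 0.7 or 1.5 nM, doubling to 3 µM, on Illumina sequencing-chip clusters where stalled E. coli RNA polymerase had transcribed the designs, without and then with constant ligand. The buffer was 100 mM Tris-HCl pH 7.5, 80 mM KCl, 4 mM MgCl2, BSA, DTT, yeast tRNA and Tween-20, and green signal was normalised to red-channel RNA signal and control-cluster median Fmax.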

Where [1] appears, read: designed as: OFF switch for flavin mononucleotide, no ligand.
Setting [2] is: ligand present: flavin mononucleotide, designed as: OFF switch for flavin mononucleotide.
[3] abbreviates: designed as: ON switch for flavin mononucleotide, no ligand.
The mark [4] stands for this setting: ligand present: flavin mononucleotide, designed as: ON switch for flavin mononucleotide.

Turning to “AUCAGCUCGUCAGGAUAUACGUCGUGGUAAGAUCACAUGAGGAUCACCCAUGUAGAAGGGACGAGCUGAUAAGCACGAAAGUGC”, the apparent Kd (usually the concentration giving half-maximal binding under the conditions of the assay) is, setting by setting: under setting [1], 745 nM; under setting [2], 47.1 nM.

Take “UCGUAUAAGGGCAUUACACAUGAGGAUCACCCAUGUACGUUAGAGGAUAUGCAUUUCAGUCGAACGUAGAAGGCUAGAGAAGGG”: the “apparent Kd” value was found to be 117 nM under setting [1] and 100 nM under setting [2].

Take “AUUGUAGUUGUGAGGAUAUCGUUGAUUUUUUGAAACGAGAAGGCACAUGAGGAUCACCCAUGUUAGUUGUUGGU”: the “apparent Kd” value by setting is: under setting [1], 84 nM; under setting [2], 212 nM.

In the case of “UCAGGCUUCGAGAAGGACAUGAGGAUCACCCAUGUUAACAUGUAGCAGCCGUGAGGCUGCAUCAUGUAGGAUAUCGGAGUCUGC”, the “apparent Kd” value is, setting by setting: under setting [1], 6.07 nM; under setting [2], 7.07 nM.

“GUGGUCAGACAUGAGGAUCACCCAUGUGGAAUAAAUAACGUCAAGGAUAUACAAUAUAGGAUAUAGUAGAAGGUGAGAUUGGUG”: the “apparent Kd” value was 114 nM under setting [3] and 113 nM under setting [4].

Consider “CACACAUGAGGAUCACCCAUGUCGUGGGCGGAAAACUGUGCACAGGAUAUGGUGAGUGCAACUCACCAGAAGGGUGGUCAGGAA”, for which the “apparent Kd” value came to 122 nM under setting [3] and 63 nM under setting [4].

Consider “GGAUCGAGUGUGAGGAUAUGCUGGUCCUUGGAUCAGCAGAAGGCACAUGAGGAUCACCCAUGUCCAAGCGGUCC”, for which the “apparent Kd” value under setting [1] was found to be 152 nM and the “apparent Kd” value under setting [2] was found to be 701 nM.

Consider “GAUCCUCGGUCAGGAUAUCCCGGCCGGCGGCCGGGAGAAGGGACAUGAGGAUCACCCAUGUUUCGGUCCUUACCCGCUUGGGUC”, for which the “apparent Kd” value worked out at 34 nM under setting [1] and 37.1 nM under setting [2].

For the sequence “AUGUAGUGCGAAGGAUAUGCGACUGCCUCGGCCGCAGAAGGUCGCACAUGAGGAUCACCCAUGUGCGGUGCAAAGAGUGGUUCU”, the “apparent Kd” value under setting [1] was 111 nM and the “apparent Kd” value under setting [2] worked out at 76.3 nM.

In the case of “CUCUUGUCAGGAUAUCUUACAUAACAAUCGUAGUUACCAUUGGAGAAGGGACAUGAGGAUCACCCAUGUUAGCC”, the “apparent Kd” value by setting is: under setting [1], 23.8 nM; under setting [2], 46.5 nM.

“GGGUACAUCGGAGGAUAUCAUGUAAAUACAUGAGGAUCACCCAUGUCGAUGGAGACAUCGGAGAUUGAGAAGGCCGAUGUACCC”: the “apparent Kd” value by setting is: under setting [3], 178 nM; under setting [4], 9.58 nM.

On to “UUAUUAUAUGUAGGAUAUGCAUAUUAUCAUUGUGCAGAAGGACAUGAGGAUCACCCAUGUAUAUUAUUAUUAUAUAUUAUAUAU”, for which the “apparent Kd” value was found to be 17.5 nM under setting [1] and 18.5 nM under setting [2].

Regarding “GUCGGAAACGACAAACGUAGCAUACGAGAAGGCUGAUCCACGACAUGAGGAUCACCCAUGUAUUUAGAGGAUAUUGGAUGCUAC”, the “apparent Kd” value was 126 nM under setting [3] and 20.3 nM under setting [4].

On to “GGAGUGUGAGGAUAUAUGGUGAAGGUGAAGAGAGAGGAGGAGUAGAAGGUACAUGAGGAUCACCCAUGUUUAGG”, for which the “apparent Kd” value by setting is: under setting [1], 47 nM; under setting [2], 41.3 nM.

As to “CUACCUUAUGAGAAGGCGAUUAUGAAACAUGAUCGAGGAUAUCAUGUAAACAUGAGGAUCACCCAUGUAUGGGUAUUAUGGUAA”, the “apparent Kd” value is, setting by setting: under setting [3], 211 nM; under setting [4], 32.8 nM.

“GGAUGACAAAGUCAUCCAUUACGAACAUGAGGAUCACCCAUGUAGGAUAUGCUUCUCAAAGAGAAGCAGAAGGACAUGUGUCUU”: the “apparent Kd” value worked out at 30.1 nM under setting [1] and 157 nM under setting [2].

With “CAUACACAUGAGGAUCACCCAUGUGAGGAUAUGCGUACGUUGUCCGUAGGCGACGUGCGCAGAAGGCGCAAGGU”, the “apparent Kd” value is, setting by setting: under setting [1], 63.3 nM; under setting [2], 81 nM.

On to “AAAAAGUGAGGAUAUGCACUGUCCUGUAGACGCGAGCAGUUGUAGAAGGCACAUGAGGAUCACCCAUGUUUAAA”, for which the “apparent Kd” value by setting is: under setting [1], 25.1 nM; under setting [2], 22.5 nM.

As for “GGUGGACAUGAGGAUCACCCAUGUGAGGAUAUCGGCUGGUACGUGUUGGCUGGCAUCUCGAGAAGGCACAUAGU”, the “apparent Kd” value was found to be 80.9 nM under setting [1] and 180 nM under setting [2].

Take “UAUGAACAUGAGGAUCACCCAUGUGGUACGAUCACAGGAUAUCACCUCGGACGUGCGAUGUGAGAAGGGUGAUGGU”: the “apparent Kd” value by setting is: under setting [3], 81.6 nM; under setting [4], 29.4 nM.

Consider “UGUUGUAUUACAGGAUAUCUAUGAUUUUAAUUUAGAGAAGGGUAUUCACAUGAGGAUCACCCAUGUAUAUACGAGGAAGUUGUG”, for which the “apparent Kd” value by setting is: under setting [3], 51.2 nM; under setting [4], 58.9 nM.

In the case of “UGGGCGUGUGUCAGGAUAUGUGCUCUUCCUAGAGCGUAGAAGGGACAUGAGGAUCACCCAUGUCGAAUUGCCAA”, the “apparent Kd” value by setting is: under setting [1], 17.4 nM; under setting [2], 30.7 nM.

For “AUUAUUUUGUAGAAGGACGACUAUUAAUAUAUCGUAGGAUAUACUAUUUACAUGAGGAUCACCCAUGUUUAAAUGGAACAAUGU”, the “apparent Kd” value by setting is: under setting [1], 4.99 nM; under setting [2], 6.23 nM.

With “UCAUUAUAGAUCCAUUUUAACUACAUGAGGAUCACCCAUGUGCAGGAUAUCGAUUGUUUUACUUUCGAGAAGGGCAAAUACAGA”, the “apparent Kd” value is, setting by setting: under setting [1], 78 nM; under setting [2], 202 nM.

Turning to “ACCAUGUAAGGAUAUGCGCGGCCCUAAAUCAAUGAGCAAGCGCAGAAGGUACAUGAGGAUCACCCAUGUCACCG”, the “apparent Kd” value runs as follows: under setting [1], 16.6 nM; under setting [2], 51.4 nM.

Turning to “GCACAUUUGUAAGGAUAUACAACAUGAGGAUCACCCAUGUGUUGGAAUUUAGUAGAAGGUACAGACAUGAGGAUCACUUUUGUA”, the “apparent Kd” value under setting [3] came to 174 nM and the “apparent Kd” value under setting [4] was 102 nM.

On to “ACUACUUAGUGAGGAUAUACAUAAUUUAUAACUGUAGAAGGCACAAACCUCAAUACAUGAGGAUCACCCAUGUGGUAUAUCUAU”, for which the “apparent Kd” value reads like this: under setting [1], 188 nM; under setting [2], 380 nM.

With “GUGUAGUCAGGAUAUACAUAGGAAGAGAAUAUAAUAUAAGUACAUGAGGAUCACCCAUGUAGAAGGGACAGUGU”, the “apparent Kd” value under setting [1] came to 35.3 nM and the “apparent Kd” value under setting [2] amounted to 39.9 nM.

As for “AAAAAAAAAAACUAGGAUAUUUAACGGACAACAUGAGGAUCACCCAUGUCACAAAAAAAAAUAGUAAAGAAGGAGUAAAAAAAAAA”, the “apparent Kd” value by setting is: under setting [3], 32.7 nM; under setting [4], 31.8 nM.

Take “CUGAGCAAUGUAGGAUAUCGACUGGAAUACAGUCGAGAAGGACAUGAGGAUCACCCAUGUCAAUGAGUGAAUAAUAAAGCUCAG”: the “apparent Kd” value runs as follows: under setting [1], 20.7 nM; under setting [2], 118 nM.

For the sequence “UUGGACGUCGUCGGAUAUGUAGGAUAUUCCUACAUGAGGAUCACCCAUGUUGACAUGGAAGAAGGACAGAAGGACGAUGUCCAU”, the “apparent Kd” value amounted to 83 nM under setting [3] and 4.6 nM under setting [4].

In the case of “AGAUCCUGAGUCAGGAUAUAGAGGCGAAAGCCUGGCUAGAAGGGACAUGAGGAUCACCCAUGUGGGUUCGUGCC”, the “apparent Kd” value by setting is: under setting [1], 20.2 nM; under setting [2], 66.5 nM.

Take “UUUGUUGUUGUGAGGAUAUCGUAGUUAUUUUGAAACGAGAAGGCACAUGAGGAUCACCCAUGUUUGUUGAUGGU”: the “apparent Kd” value reads like this: under setting [1], 30.7 nM; under setting [2], 127 nM.

As to “CCAACGUACAAUUUAGAUCUACAUGAGGAUCACCCAUGUACGGAGGAUAUCAGCUCGUUUAGAGCUGAGAAGGCCGAAUUAAUU”, the “apparent Kd” value is, setting by setting: under setting [3], 342 nM; under setting [4], 77.4 nM.

In the case of “UUUUAACAUGAGGAUCACCCAUGUGAGGAUAUCGAAAUUUAUAUUAAUAUUUAUAUAUCGAGAAGGCACAUUUU”, the “apparent Kd” value under setting [1] was found to be 113 nM and the “apparent Kd” value under setting [2] was determined as 97.8 nM.

On to “UGCAUGUAAGGAUAUGCAUCCGCCAAAGAACCGGCGCCACAGCAGAAGGUACAUGAGGAUCACCCAUGUGUCCC”, for which the “apparent Kd” value reads like this: under setting [1], 15.1 nM; under setting [2], 29.1 nM.

For the sequence “CUGUUAUAGGUCCAUUUUAACAACAUGAGGAUCACCCAUGUGCAGGAUAUCGUGUUAAUUUUCAUCGAGAAGGGCAUAGUCACG”, the “apparent Kd” value reads like this: under setting [1], 27.2 nM; under setting [2], 58.4 nM.

In the case of “GCAGUGCGAGGAUAUACAUGAGGAUCACCCAUGUGAGAAUAAGAAGUGAGGAAGAAAAGUAGAAGGCGCGUUGG”, the “apparent Kd” value came out at 52.4 nM under setting [1] and 155 nM under setting [2].

Regarding “UGGGUAAGUGUAGGAUAUUUAUAUUAAUAGUAUGGAGAAGGACAUGAGGAUCACCCAUGUACAGGGAGUUGCCCAUUUCCUCUC”, the “apparent Kd” value reads like this: under setting [1], 335 nM; under setting [2], 671 nM.

For the sequence “AUAAAACAUGAGGAUCACCCAUGUCAACAAAAUCGAGGAUAUGGACAGACUUCGGUCUGUCCAGAAGGCGAAUAAU”, the “apparent Kd” value is, setting by setting: under setting [3], 13.7 nM; under setting [4], 14.6 nM.

As to “AGCUGUGGCCGAGGAUAUCAAGAACCAUGGAAAACCAUGGAACCUUGACAUGAGGAUCACCCAUGUGAGAAGGCGGUCUCAGCA”, the “apparent Kd” value under setting [1] came to 14.4 nM and the “apparent Kd” value under setting [2] came to 11.7 nM.

On to “AAUAAGCUAGGAUAUACAUGAGGAUCACCCAUGUGAGGGCACCGCCGGCGCGGGCCCGGUAGAAGGAGCAAUAA”, for which the “apparent Kd” value was determined as 14.2 nM under setting [1] and 13.2 nM under setting [2].

Regarding “CCAGUGCGGGUGGUAUGGCUAACAUGAGGAUCACCCAUGUUGCAGGAUAUCGGCCAGAUUGGGCGCGAGAAGGGCAACGCUGAA”, the “apparent Kd” value was found to be 86.6 nM under setting [1] and 32.6 nM under setting [2].

Take “UAGUUAUUCACAGGAUAUCGCCUCUUAUUACAUGAGGAUCACCCAUGUUUACUUAGUUACAUGUUCGAGAAGGGUGUAGCCGUU”: the “apparent Kd” value runs as follows: under setting [1], 491 nM; under setting [2], 554 nM.

Take “CGCCAUCCCGGUGGCGUGAGGAUACCAGAAGGGACGAUCUCACAUGAGGAUCACCCAUGUUAUAGUCAGGAUAUGGGUUCAUCA”: the “apparent Kd” value was 88.5 nM under setting [3] and 12.3 nM under setting [4].

As to “AAUGGCUGGUGAACUUGGUCACAUGAGGAUCACCCAUGUUAUGAGGAUAUCGCUGCACAUUGACGUGAGAAGGCAUAGCAAGCC”, the “apparent Kd” value by setting is: under setting [1], 132 nM; under setting [2], 453 nM.

As to “CAUCGGAAGCAGAAGGCAUGAACGGACAUGAGGAUCACCCAUGUUGGAAACUCAUGCCCGAAAGAUGAGGAUAUGCGUCCGGGU”, the “apparent Kd” value was determined as 72.8 nM under setting [1] and 17 nM under setting [2].

“CGUAACUGCAUAGGAUAUUGAUACAUGAGGAUCACCCAUGUUUUUCGGAUUAUAUAUCUACUUAGCAAGAAGGAUGGAGUUACG”: the “apparent Kd” value under setting [3] was 7.09 nM and the “apparent Kd” value under setting [4] was 5.15 nM.
